Data published in ChEMBL document CHEMBL2146419, “Effects of polyphenol compounds on influenza A virus replication and definition of their mechanism of action” (Bioorg Med Chem, 2012).

Legend:
MDCK [1] = experiment: Cytotoxicity against dog MDCK cells assessed as loss of cell viability incubated for 24 hrs followed by compound wash out measured after 24 hrs by trypan blue exclusion assay; format: cell-based, Canis lupus familiaris
Summary of the method: (§1)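 Confluent MDCK monolayers plated at 2×10^5/ml were treated after 24 h with compound at 5–40 μg/ml and incubated a further 24 h. Assessed by microscopic examination of morphology, Trypan blue exclusion for viability, and cell counts for multiplication rate.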

MDCK [2] = experiment: Cytotoxicity against dog MDCK cells assessed as morphological alterations incubated for 24 hrs followed by compound wash out measured after 24 hrs by microscopic analysis; format: cell-based, Canis lupus familiaris; summary of the method: as §1
MDCK [3] = experiment: Cytotoxicity against dog MDCK cells assessed as modification of cell multiplication rate incubated for 24 hrs followed by compound wash out measured after 24 hrs by cell counting analysis; format: cell-based, Canis lupus familiaris; summary of the method: as §1
MDCK [4] = experiment: Cytotoxicity against dog MDCK cells assessed as morphological alterations at 40 ug/mL incubated for 24 hrs followed by compound wash out measured after 24 hrs by microscopic analysis; format: cell-based, Canis lupus familiaris; summary of the method: as §1
Influenza A virus = experiment: Antiviral activity against Influenza virus A/Puerto Rico/8/34 H1N1 infected in dog MDCK cells incubated at 1 hr post-infection measured after 24 hrs by hemagglutininating unit assay; format: functional, organism-based; settings: A/Puerto Rico/8/1934(H1N1)
Summary of the method: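 MDCK cells infected with PR8; 1 h after adsorption they were washed, and compound (5–20 μg/ml) or DMSO was added and kept on throughout. Virus released into the supernatant was titrated by HAU assay 24 h p.i. Yield is a percentage of control infected cells given 0.02% DMSO. Means of four experiments, each in duplicate.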

Row | Structure (SMILES) | Activity (MDCK [1]) | Activity (MDCK [2]) | Activity (MDCK [3]) | Activity (MDCK [4]) | Activity (Influenza A virus)
1 | COc1ccc(C(=O)/C=C/c2ccc(F)cc2)c(O)c1 | Dose-dependent effect | Dose-dependent effect | Dose-dependent effect | – | –
2 | Nc1cccc(C(=O)/C=C/c2ccc(O)c(O)c2)c1 | Dose-dependent effect | Dose-dependent effect | Dose-dependent effect | – | –
3 | O=C(/C=C/c1ccc(O)c(O)c1)c1ccc(O)cc1O [BUTEIN] | Dose-dependent effect | Dose-dependent effect | Dose-dependent effect | – | –
4 | COc1ccc(/C=C/C(=O)c2ccc(O)cc2O)cc1 | Dose-dependent effect | Dose-dependent effect | Dose-dependent effect | – | –
5 | O=C(/C=C/c1ccc(O)c(O)c1)c1ccc(O)cc1 | Dose-dependent effect | Dose-dependent effect | Dose-dependent effect | – | –
6 | O=C(/C=C/c1cc(O)cc(O)c1)c1ccc(O)cc1 | Dose-dependent effect | Dose-dependent effect | Dose-dependent effect | – | –
7 | O=C1/C(=C/c2ccc(O)c(O)c2)CCC/C1=C\c1ccc(O)c(O)c1 | Dose-dependent effect | Dose-dependent effect | Dose-dependent effect | – | –
8 | Cc1ccc(/C=C/C(=O)c2ccc(O)cc2O)cc1 | Dose-dependent effect | Dose-dependent effect | Dose-dependent effect | – | –
9 | CCCN1C/C(=C\c2ccc(O)c(O)c2)C(=O)/C(=C/c2ccc(O)c(O)c2)C1 | Dose-dependent effect | Dose-dependent effect | Dose-dependent effect | – | –
10 | O=C(/C=C/c1ccc(O)c(O)c1)c1ccccc1 | Dose-dependent effect | Dose-dependent effect | Dose-dependent effect | – | –
11 | O=C(/C=C/c1ccc(O)cc1)c1cc(O)cc(O)c1 | Non-toxic | Non-toxic | Non-toxic | Toxic | Dose-dependent effect
12 | O=C(/C=C/c1ccc(Cl)cc1)c1ccccc1O | Non-toxic | Non-toxic | Non-toxic | Toxic | Dose-dependent effect
13 | CCOC(=O)C1C/C(=C\c2ccc(O)c(O)c2)C(=O)/C(=C/c2ccc(O)c(O)c2)C1 (stereo unspecified) | Dose-dependent effect | Dose-dependent effect | Dose-dependent effect | – | –
14 | O=C(/C=C/c1ccc(O)c(O)c1)/C=C/c1ccc(O)c(O)c1 | Dose-dependent effect | Dose-dependent effect | Dose-dependent effect | – | –
